Measured values published in ChEMBL document CHEMBL4196248, “Callyspongidic Acids: Amphiphilic Diacids from the Tropical Eastern Pacific Sponge Callyspongia cf. californica” (J Nat Prod, 2018).
The source made the active and inactive calls. No cut-off for these calls is given here.

Key:
Candida albicans [1] = assay: Antimicrobial activity against Candida albicans ATCC 64124 at 32 ug/ml measured after 20 hrs by spectrophotometric method; type: functional, organism-based
Summary of the method: (§1)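 Whole-cell growth-inhibition panel: Gram-negative E. coli ATCC25922, K. pneumoniae ATCC700603, P. aeruginosa PAO1 and A. baumannii CL5973, plus fungi A. fumigatus ATCC46645 and C. albicans ATCC64124. Method follows earlier-described protocols. Highest concentration tested 32 μg/mL.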

Staphylococcus aureus [2] = assay: Antimicrobial activity against methicillin-sensitive Staphylococcus aureus ATCC 29213 at 32 ug/ml measured after 20 hrs by spectrophotometric method; type: functional, organism-based
A2058 = assay: Cytotoxicity against human A2058 cells measured after 24 hrs by MTT assay; type: functional, cell-based; conditions: A2058, 24 h
Summary of the method: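 Human-derived A2058 epithelial melanoma cells, run alongside a panel of other human tumour lines by a previously reported protocol; IC50 values derived.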

Staphylococcus aureus [3] = assay: Antimicrobial activity against methicillin-resistant Staphylococcus aureus MB5393 at 32 ug/ml measured after 20 hrs by spectrophotometric method; type: functional, organism-based
Aspergillus fumigatus [4] = assay: Antimicrobial activity against Aspergillus fumigatus ATCC 46645 at 32 ug/ml measured after 30 hrs by resazurin dye based assay; type: functional, organism-based; summary of the method: as §1
Escherichia coli [5] = assay: Antimicrobial activity against Escherichia coli ATCC 25922 at 32 ug/ml measured after 20 hrs by spectrophotometric method; type: functional, organism-based; summary of the method: as §1
Acinetobacter baumannii [6] = assay: Antimicrobial activity against Acinetobacter baumannii CL5973 at 32 ug/ml measured after 20 hrs by spectrophotometric method; type: functional, organism-based; summary of the method: as §1
Pseudomonas aeruginosa [7] = assay: Antimicrobial activity against Pseudomonas aeruginosa PAO1 at 32 ug/ml measured after 20 hrs by spectrophotometric method; type: functional, organism-based; summary of the method: as §1
Klebsiella pneumoniae [8] = assay: Antimicrobial activity against Klebsiella pneumoniae ATCC 700603 at 32 ug/ml measured after 20 hrs by spectrophotometric method; type: functional, organism-based; summary of the method: as §1
Acinetobacter baumannii [9] = assay: Antimicrobial activity against Acinetobacter baumannii CL5973 at 4 ug/ml measured after 20 hrs by spectrophotometric method; type: functional, organism-based
Pseudomonas aeruginosa [10] = assay: Antimicrobial activity against Pseudomonas aeruginosa PAO1 at 4 ug/ml measured after 20 hrs by spectrophotometric method; type: functional, organism-based
Klebsiella pneumoniae [11] = assay: Antimicrobial activity against Klebsiella pneumoniae ATCC 700603 at 4 ug/ml measured after 20 hrs by spectrophotometric method; type: functional, organism-based
Aspergillus fumigatus [12] = assay: Antimicrobial activity against Aspergillus fumigatus ATCC 46645 at 4 ug/ml measured after 30 hrs by resazurin dye based assay; type: functional, organism-based
Staphylococcus aureus [13] = assay: Antimicrobial activity against methicillin-resistant Staphylococcus aureus MB5393 at 4 ug/ml measured after 20 hrs by spectrophotometric method; type: functional, organism-based
Staphylococcus aureus [14] = assay: Antimicrobial activity against methicillin-sensitive Staphylococcus aureus ATCC 29213 at 4 ug/ml measured after 20 hrs by spectrophotometric method; type: functional, organism-based
Escherichia coli [15] = assay: Antimicrobial activity against Escherichia coli ATCC 25922 at 4 ug/ml measured after 20 hrs by spectrophotometric method; type: functional, organism-based
Candida albicans [16] = assay: Antimicrobial activity against Candida albicans ATCC 64124 at 4 ug/ml measured after 20 hrs by spectrophotometric method; type: functional, organism-based

CCCCCCCCCC[C@H](C(=O)O)[C@@](O)(Cc1ccc(O)cc1)C(=O)O
Activity (Candida albicans [1]): inactive
Activity (Staphylococcus aureus [2]): inactive
IC50 (A2058): 26 µM
Activity (Staphylococcus aureus [3]): inactive
Activity (Aspergillus fumigatus [4]): inactive
Activity (Escherichia coli [5]): inactive
Activity (Acinetobacter baumannii [6]): inactive
Activity (Pseudomonas aeruginosa [7]): inactive
Activity (Klebsiella pneumoniae [8]): inactive

CCCCCCCCCCCC[C@H](C(=O)O)[C@@](O)(Cc1ccc(O)cc1)C(=O)O
Activity (Candida albicans [1]): inactive
Activity (Staphylococcus aureus [2]): inactive
IC50 (A2058): 30 µM
Activity (Staphylococcus aureus [3]): inactive
Activity (Aspergillus fumigatus [4]): inactive
Activity (Escherichia coli [5]): inactive
Activity (Acinetobacter baumannii [6]): inactive
Activity (Pseudomonas aeruginosa [7]): inactive
Activity (Klebsiella pneumoniae [8]): inactive

CCCCCC/C=C\CCCC[C@H](C(=O)O)[C@@](O)(Cc1ccc(O)cc1)C(=O)O
Activity (Candida albicans [1]): inactive
Activity (Staphylococcus aureus [2]): inactive
IC50 (A2058): > 30 µM
Activity (Staphylococcus aureus [3]): inactive
Activity (Aspergillus fumigatus [4]): inactive
Activity (Escherichia coli [5]): inactive
Activity (Acinetobacter baumannii [6]): inactive
Activity (Pseudomonas aeruginosa [7]): inactive
Activity (Klebsiella pneumoniae [8]): inactive

CCCCCCCCCCC[C@H](C(=O)O)[C@@](O)(Cc1ccc(O)cc1)C(=O)O
Activity (Acinetobacter baumannii [9]): inactive
Activity (Pseudomonas aeruginosa [10]): inactive
IC50 (A2058): 3.2 µM
Activity (Klebsiella pneumoniae [11]): inactive
Activity (Aspergillus fumigatus [12]): inactive
Activity (Staphylococcus aureus [13]): inactive
Activity (Staphylococcus aureus [14]): inactive
Activity (Escherichia coli [15]): inactive
Activity (Candida albicans [16]): inactive
